# Rows were chosen to be rich in hits. Some 3.5% of all compounds tested hit in one or more screens of this group.
# MrgX1 ag: agonists of human MrgX1 receptor, primary screen, HEK293 cells, Fluo-4 calcium flux | Mas-related G-protein coupled receptor member X1 (Homo sapiens), Q96LB2 | Fluo-4 calcium fluorescence, agonist mode; active compounds read high | B-score at 10 µM | actives 0.44% (n = 310,000);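 active = calcium response B-score plate-corrected fluorescence ratio at least 3 library SD, with starting fluorescence B-score inside 5 SD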
# Target sequence (Q96LB2 whole entry, looked up): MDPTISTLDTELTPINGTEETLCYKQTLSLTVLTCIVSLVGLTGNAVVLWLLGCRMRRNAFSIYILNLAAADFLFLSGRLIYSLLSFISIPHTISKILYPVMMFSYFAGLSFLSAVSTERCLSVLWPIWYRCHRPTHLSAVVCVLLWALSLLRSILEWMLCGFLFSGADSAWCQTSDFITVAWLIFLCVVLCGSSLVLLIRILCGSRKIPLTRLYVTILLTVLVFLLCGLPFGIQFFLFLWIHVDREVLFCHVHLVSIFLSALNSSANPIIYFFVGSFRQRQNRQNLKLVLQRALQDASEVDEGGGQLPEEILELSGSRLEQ
#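 Material: MrgX1-expressing HEK293 cells; input: 15,000 cells per well; doses: test compound given as first of three sequential additions; schedule: overnight plating before 1 h dye loading; technique: Fluo-4 NW calcium-flux fluorescence, kinetic read; evaluation: baseline-normalised fluorescence change ratio, B-scored; control set: plate-wise positive and negative controls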
# RGS4 pot: RGS4 potentiators or activators, primary screen, cell-based, HEK293 M3R inducible RGS4, calcium flux; AID 463111, 2010; B-score at 10 µM; carbachol calcium flux Fluo4; active compounds read low; actives 0.92% (n = 310,000);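 active = B-score of the integrated calcium signal more than 4 SD below the library mean, with starting fluorescence not abnormally high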;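 also: negative B-score means reduced calcium response which marks RGS4 activation or potentiation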
#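 Material: M3R-expressing HEK293 line, RGS4 induced by doxycycline | Schedule: Overnight RGS4 induction, 30 min dye load 37 °C, 20 min compound RT | Measured by: Fluo4 fluorescence kinetic imaging of calcium | Read-out: Integrated calcium ratio converted to B score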
# RGS4 inh: RGS4 inhibitors, primary screen, cell-based, HEK293 M3R inducible RGS4, calcium flux. Fluo-4 calcium flux; active compounds read high; triggered by carbachol at its EC20. actives 0.45% (n = 310,000). B-score at 10 µM. Regulator of G-protein signaling 4 (Homo sapiens), P49798;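 active = B-score, a plate-corrected calcium signal, over three deviations above library mean, with baseline fluorescence within five deviations of library mean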;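 also: RGS4 expression induced by doxycycline in cells with stable M3 receptor; B-score is computed from the integrated fluorescence ratio over baseline after carbachol; higher B-score means a larger calcium signal and so more RGS4 inhibition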
# Target sequence (P49798 whole entry, looked up): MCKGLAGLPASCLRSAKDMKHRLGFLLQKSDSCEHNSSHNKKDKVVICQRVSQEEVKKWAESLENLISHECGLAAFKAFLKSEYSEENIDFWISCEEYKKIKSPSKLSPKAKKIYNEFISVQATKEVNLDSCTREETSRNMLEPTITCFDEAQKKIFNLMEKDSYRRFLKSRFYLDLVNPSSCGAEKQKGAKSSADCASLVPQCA
# MrgX1 allo act: positive allosteric modulators of MrgX1, primary screen, HEK293 cells, Fluo-4 calcium flux. Mas-related G-protein coupled receptor member X1 (Homo sapiens), Q96LB2. FDSS; active compounds read high. B-score at 10 µM. actives 0.63% (n = 310,000). AID 588675, 2011;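 active = plate-corrected calcium response at least 3 library SD above typical, normal starting fluorescence, not activating the receptor alone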;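 also: compound read alongside a low EC10 to EC30 dose of BAM8-22 agonist; peak minus trough fluorescence over baseline measured at the second addition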
# MrgX1 antag: antagonists of human MrgX1 receptor, primary screen, HEK293 cells, Fluo-4 calcium flux; Mas-related G-protein coupled receptor member X1 (Homo sapiens), Q96LB2; BAM8-22 antagonism; active compounds read low; B-score at 10 µM; actives 1.3% (n = 310,000);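 active = calcium-response B-score plate-corrected more than 3 library SD below zero, starting fluorescence within 5 deviations, no agonist response on first addition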;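 also: peak minus trough fluorescence over baseline after final BAM8-22 challenge near maximal dose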
# RGS4 activ val: reduced carbachol calcium response, RGS4-induced M3R cells, confirmation, RGS4 activator project, cell-based, HEK293 M3R/RGS4 inducible, calcium flux, duplicate. shares compounds with RGS4 pot. inhibition, % at 10 µM. carbachol calcium flux Fluo4. actives 89% (n = 1,100);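 active = inhibition above 3 SD of the buffer control wells, cut at about 41% in these data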;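 also: signal is the integrated peak-minus-minimum Fluo4 fluorescence over baseline ratio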
# RGS4 act ctr: RGS4 activator counter-screen hit in non-induced cells; shares compounds with RGS4 pot; actives 82% (n = 1,100); HEK293 M3R non-induced RGS4, Fluo4 calcium flux; after carbachol challenge at its EC90; inhibition, % at 10 µM;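 active = inhibition exceeding 3 SD of buffer-only control wells, cut at about 26% in these data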;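 also: percent drop in integrated peak-minus-baseline over baseline Fluo4 ratio after carbachol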
# * = called active by the depositor; i = inactive; x = no result given.
SMILES,MrgX1 ag,RGS4 pot,RGS4 inh,MrgX1 allo act,MrgX1 antag,RGS4 activ val,RGS4 act ctr
Cc1ccc(NC(=S)NCc2ccc(Cl)cc2)c(C)c1,i,i,i,i,i,x,x
O=C(C1=C[C@@H](c2ccc(Br)cc2)C[C@@H](OCc2ccc(CO)cc2)O1)N1CCN(Cc2ccc3c(c2)OCO3)CC1,i,i,i,i,i,x,x
Cc1ccc2cccc(NC3OC(=O)c4ccccc43)c2n1 (centres undefined),i,i,i,i,i,x,x
COc1ccccc1N1CCN(C(=O)c2ccc(N3CCCCS3(=O)=O)cc2)CC1,i,i,i,i,i,x,x
Oc1ccc(-c2nc3ccccc3s2)c(O)c1,i,-7.9*,i,i,i,0,0
CCCC(=O)N1CC(=O)Nc2ccc(C)cc2C1c1ccccc1 (centres undefined),i,i,i,i,i,x,x
CC1CCCCN1C(=O)c1cc2nc(-c3ccccc3)cc(-c3ccccc3)n2n1 (centres undefined),i,-7.9*,i,i,i,74*,0
C=CCN1C(=O)c2ccccc2Sc2ccc(C(=O)NCCC)cc21,i,i,i,i,i,x,x
CSc1ccc(CN2CCC(Oc3ccc(C(=O)N4CCCC4)cc3)CC2)cc1,i,-8.5*,i,i,i,87*,39*
Cc1cccc(OCc2nc(C#N)c(N3CC(C)CC(C)C3)o2)c1 (centres undefined),i,-9.1*,i,i,i,94*,70*
CCCc1cc(=O)oc2cc(C)cc(OCC(=O)NCCCN3CCOCC3)c12,i,i,i,i,i,x,x
CN1CCN(CCNC(=O)c2ccc3nc(-c4ccc(F)cc4)c(-c4ccc(F)cc4)nc3c2)CC1,i,-9.7*,i,i,i,90*,84*
Cn1cc(/C=C/c2cc[n+](C)cc2)c2cc(F)ccc21,i,i,i,i,i,x,x
Cc1cccc(NC(=O)CSc2nnc(C)c(=O)n2N)c1,i,i,i,i,i,x,x
O=C(O)c1ccccc1NS(=O)(=O)c1cccc(C(F)(F)F)c1,i,i,i,i,i,x,x
O=C(NC(=S)NCc1ccccc1)c1cccs1,i,i,i,i,i,x,x
Fc1ccc(N2CCN(C3=Nc4cccc5cccc3c45)CC2)cc1,i,-13*,i,i,i,94*,74*
CCCSCCCNC(=O)c1ccc(C)c(NC(=O)C2=C(C)OCCS2)c1,i,i,i,i,i,x,x
O=C(NCC1CCN(c2ccc(S(=O)(=O)N3CCOCC3)cc2)CC1)c1ccc(Cl)cc1,i,-11*,i,i,i,92*,81*
CCN1CCN(CCn2c(=S)[nH]c3ccccc3c2=O)CC1,i,-7.8*,i,i,i,85*,59*
Cc1cccnc1NC(=O)C1CCC1,i,i,i,i,i,x,x
O=S(=O)(Nc1nc2ccccc2[nH]1)c1ccccc1,i,-8.2*,i,i,i,91*,39*
COc1ccc(C(=O)Nc2c(C(C)(C)C)nn(C)c2C(C)(C)C)cc1,i,i,i,i,i,x,x
Cc1c(CC(=O)O)c(=O)oc2c(C)c(OCc3ccc(F)cc3F)ccc12,i,i,i,i,i,x,x
COc1ccc(Cl)cc1N1C(=N)SCC1=O,i,i,i,i,i,x,x
SMILES,MrgX1 ag,RGS4 pot,RGS4 inh,MrgX1 allo act,MrgX1 antag,RGS4 activ val,RGS4 act ctr
CCN(CC)CC(=O)N1c2ccccc2Sc2ccccc21,i,-8.5*,i,i,i,93*,81*
c1ccc(COc2ccc(CN3CCN(c4ccccn4)CC3)cc2)cc1,i,-8.3*,i,i,i,90*,58*
Fc1cccc(-c2cc3nc4c(c(NCc5ccco5)n3n2)CCCC4)c1,i,-8.1*,i,i,i,86*,45*
Cc1ccc(N/N=C(/Sc2nnnn2-c2ccccc2)C(=O)c2ccccc2)cc1,i,-16*,i,i,i,0,0
CCOC(=O)CSc1[nH]c2cc(OC)ccc2c1[N+](=O)[O-],i,i,i,i,i,x,x
O=C(NCc1n[nH]c(=O)c2ccccc12)C1CC(=O)N(c2ccc(Cl)cc2)C1 (centres undefined),i,i,i,i,i,x,x
CCc1nonc1NC(=O)COc1cc(C)c(Cl)c(C)c1,i,i,i,i,i,x,x
S=c1[nH]nc(-c2ccc(Cl)cc2)n1Cc1ccccc1,i,-8.9*,i,i,i,81*,36*
CCCCn1c(N)c(N(CC)C(=O)C(c2ccccc2)c2ccccc2)c(=O)[nH]c1=O,i,i,i,i,i,x,x
O=C(COc1ccccc1)NC(=S)Nc1ccc2c3c(cccc13)CC2,i,i,i,i,i,x,x
CCCCNc1c(-c2ccc(OC)c(Sc3ccc(OC)cc3)c2)nc2ccccn12,i,-11*,i,i,i,91*,71*
CCOC(=O)c1cnc2ccccc2c1NCc1ccco1,i,-9.7*,i,i,i,94*,92*
O=C(NCc1cnc2ccccn12)C1CCC(=O)N(Cc2cccc(F)c2)C1 (centres undefined),i,i,i,i,i,x,x
COc1ccc(NC2=NCC(Cc3ccc(Br)cc3)S2)cc1 (centres undefined),i,-8.8*,i,i,i,94*,83*

# Source: PubChem BioAssay
